According to ChEMBL document CHEMBL1132751, “Structure-activity relationships of trans-3,5-disubstituted pyrrolidinylthio-1beta-methylcarbapenems. Part 1: J-111,347 and related compounds” (2000):
Values after ≈ are worked out from the molar mass of the structure shown.

How the values were obtained:
Format in all cases: functional
Pseudomonas aeruginosa [1] = test: In vitro antibacterial activity was determined against Pseudomonas aeruginosa AK109.
Staphylococcus aureus [2] = test: In vitro antibacterial activity was determined against methicillin-resistant Staphylococcus aureus pMS520/Smith.
Method in brief: (§1)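 Minimum inhibitory concentration determined by agar dilution. The S. aureus pMS520/Smith and S. epidermidis MB5181 strains are methicillin-resistant isolates.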

Escherichia coli = test: In vitro antibacterial activity was determined against Escherichia coli NIHJ JC2.
[3] = test system: Staphylococcus epidermidis; test: In vitro antibacterial activity was determined against methicillin-resistant Staphylococcus epidermidis MB5181.; method in brief: as §1
Staphylococcus aureus [4] = test: In vitro antibacterial activity was determined against Staphylococcus aureus 209P NIHJ JCI.
Pseudomonas aeruginosa [5] = test: In vitro antibacterial activity was determined against ceftazidime- resistant Pseudomonas aeruginosa AKR17.; method in brief: as §1
Staphylococcus aureus [6] = test: TIn vitro antibacterial activity against methicillin-resistant Staphylococcus aureus pMS520/Smith.; method in brief: as §1

SMILES | MIC (Pseudomonas aeruginosa [1]) [µg/mL] | MIC (Staphylococcus aureus [2]) [µg/mL] | MIC (Escherichia coli) [µg/mL] | MIC [3] [µg/mL] | MIC (Staphylococcus aureus [4]) [µg/mL] | MIC (Pseudomonas aeruginosa [5]) [µg/mL] | MIC (Staphylococcus aureus [6]) [µg/mL]
C[C@@H](O)[C@H]1C(=O)N2C(C(=O)O)=C(S[C@@H]3CN[C@H](CNc4ccccc4)C3)[C@H](C)[C@H]12 | 12.5 (≈ 29.9 µM) | 12.5 (≈ 29.9 µM) | 0.05 (≈ 0.12 µM) | 6.25 (≈ 15 µM) | < 0.006 | 25 (≈ 59.9 µM) | –
C[C@@H](O)[C@H]1C(=O)N2C(C(=O)O)=C(S[C@@H]3CN[C@H](COc4ccc(CN)cc4)C3)[C@H](C)[C@H]12 | 1.56 (≈ 3.49 µM) | 3.13 (≈ 6.99 µM) | 0.025 (≈ 0.0559 µM) | 6.25 (≈ 14 µM) | < 0.006 | 12.5 (≈ 27.9 µM) | –
C[C@@H](O)[C@H]1C(=O)N2C(C(=O)O)=C(S[C@@H]3CN[C@H](CCc4ccccc4)C3)[C@H](C)[C@H]12 | 25 (≈ 60 µM) | 6.25 (≈ 15 µM) | 0.05 (≈ 0.12 µM) | 3.13 (≈ 7.51 µM) | < 0.006 | > 50 | –
C[C@@H](O)[C@H]1C(=O)N2C(C(=O)O)=C(S[C@@H]3CN[C@@H](CSc4ccc(CN)cc4)C3)[C@H](C)[C@H]12 | 1.56 (≈ 3.36 µM) | 3.13 (≈ 6.75 µM) | 0.05 (≈ 0.108 µM) | 3.13 (≈ 6.75 µM) | < 0.006 | 12.5 (≈ 27 µM) | –
C[C@@H](O)[C@H]1C(=O)N2C(C(=O)O)=C(S[C@@H]3CN[C@@H](c4ccc(CN)cc4)C3)[C@H](C)[C@H]12 | 0.39 (≈ 0.934 µM) | 0.78 (≈ 1.87 µM) | 0.025 (≈ 0.0599 µM) | 1.56 (≈ 3.74 µM) | < 0.006 | 3.13 (≈ 7.5 µM) | –
C[C@@H](O)[C@H]1C(=O)N2C(C(=O)O)=C(S[C@@H]3CN[C@H](COc4ccccc4)C3)[C@H](C)[C@H]12 | 25 (≈ 59.7 µM) | 25 (≈ 59.7 µM) | 0.39 (≈ 0.932 µM) | 25 (≈ 59.7 µM) | 0.012 (≈ 0.0287 µM) | > 50 | –
C[C@@H](O)[C@H]1C(=O)N2C(C(=O)O)=C(S[C@@H]3CN[C@H](CSc4ccc(CN)cc4)C3)[C@H](C)[C@H]12 | 0.78 (≈ 1.68 µM) | 1.56 (≈ 3.36 µM) | 0.025 (≈ 0.0539 µM) | 3.13 (≈ 6.75 µM) | < 0.006 | 3.13 (≈ 6.75 µM) | –
C[C@@H](O)[C@H]1C(=O)N2C(C(=O)O)=C(S[C@@H]3CN[C@@H](Cc4ccc(CN)cc4)C3)[C@H](C)[C@H]12 | 25 (≈ 57.9 µM) | 12.5 (≈ 29 µM) | 0.39 (≈ 0.904 µM) | 12.5 (≈ 29 µM) | 0.05 (≈ 0.116 µM) | > 100 | –
C[C@@H](O)[C@H]1C(=O)N2C(C(=O)O)=C(S[C@@H]3CN[C@H](Cc4ccc(CN)cc4)C3)[C@H](C)[C@H]12 | 0.39 (≈ 0.904 µM) | 3.13 (≈ 7.25 µM) | 0.025 (≈ 0.0579 µM) | 3.13 (≈ 7.25 µM) | < 0.006 | 6.25 (≈ 14.5 µM) | –
C[C@@H](O)[C@H]1C(=O)N2C(C(=O)O)=C(S[C@@H]3CN[C@H](Cc4ccccc4)C3)[C@H](C)[C@H]12 | 25 (≈ 62.1 µM) | 6.25 (≈ 15.5 µM) | 0.1 (≈ 0.248 µM) | 3.13 (≈ 7.78 µM) | < 0.006 | > 50 | –
C[C@@H](O)[C@H]1C(=O)N2C(C(=O)O)=C(S[C@@H]3CN[C@H](CSc4ccccc4)C3)[C@H](C)[C@H]12 | 50 (≈ 115 µM) | 6.25 (≈ 14.4 µM) | 0.1 (≈ 0.23 µM) | 3.13 (≈ 7.2 µM) | < 0.006 | 50 (≈ 115 µM) | –
C[C@@H](O)[C@H]1C(=O)N2C(C(=O)O)=C(S[C@@H]3CN[C@H](CCc4ccc(CN)cc4)C3)[C@H](C)[C@H]12 | 0.78 (≈ 1.75 µM) | 3.13 (≈ 7.02 µM) | 0.025 (≈ 0.0561 µM) | 25 (≈ 56.1 µM) | < 0.006 | 6.25 (≈ 14 µM) | –
C[C@@H](O)[C@H]1C(=O)N2C(C(=O)O)=C(S[C@@H]3CN[C@H](c4ccc(CN)cc4)C3)[C@H](C)[C@H]12 | 0.78 (≈ 1.87 µM) | – | 0.025 (≈ 0.0599 µM) | 3.13 (≈ 7.5 µM) | < 0.006 | 6.25 (≈ 15 µM) | 1.56 (≈ 3.74 µM)
C[C@@H](O)[C@H]1C(=O)N2C(C(=O)O)=C(S[C@@H]3CN[C@H](CNc4ccc(CN)cc4)C3)[C@H](C)[C@H]12 | 1.56 (≈ 3.49 µM) | 3.13 (≈ 7.01 µM) | 0.025 (≈ 0.056 µM) | 6.25 (≈ 14 µM) | < 0.006 | 12.5 (≈ 28 µM) | –
C[C@@H](O)[C@H]1C(=O)N2C(C(=O)O)=C(SCCNC=N)C[C@H]12.O | 1.56 | 50 | 0.01 | 50 | < 0.006 | 3.13 | –
CN[C@H](CC(C)C)C(=O)N[C@H]1C(=O)N[C@@H](CC(N)=O)C(=O)N[C@H]2C(=O)N[C@H]3C(=O)N[C@H](C(=O)N[C@H](C(=O)O)c4cc(O)cc(O)c4-c4cc3ccc4O)[C@H](O)c3ccc(c(Cl)c3)Oc3cc2cc(c3O[C@@H]2O[C@H](CO)[C@@H](O)[C@H](O)[C@H]2O[C@H]2C[C@](C)(N)[C@H](O)[C@H](C)O2)Oc2ccc(cc2Cl)[C@H]1O [VANCOMYCIN] | > 100 | 0.78 (≈ 0.538 µM) | > 100 | – | – | > 100 | –
